Source: ChEMBL document CHEMBL1126902, “Synthesis, chemical reactivity, and antitumor evaluation of congeners of carmethizole hydrochloride, an experimental "acylated vinylogous carbinolamine" tumor inhibitor” (J Med Chem, 1993)
pIC50: −log10 of the molar value.

What was measured:
[1] = Percent increase in life span of dying mice tested in vivo at 53 mg/kg against ip implanted LOX amelanotic melanoma in mice (60-day survivors); format: functional; settings: Mus musculus, 1440 h, route intraperitoneal
How it was run: (§1)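 Female CD2F1 mice implanted ip with ascitic fluid carrying ca. 1.7×10^6 LOX amelanotic melanoma cells. Drug given ip on days 1, 5 and 9, starting 24 h after implant, dosed by exact body weight; solutions or suspensions made fresh daily. %ILS is from the median day of death of dying mice versus controls, excluding 60-day survivors.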

[2] = Percent increase in life span of dying mice tested in vivo at 26.5 mg/kg against ip implanted LOX amelanotic melanoma in mice (60-day survivors); format: functional; settings: Mus musculus, 1440 h, route intraperitoneal; how it was run: as §1
[3] = Change in tumor cell population in ip implanted LOX amelanotic melanoma in mice after administration of compound at 53 mg/kg; format: functional, Mus musculus; settings: route intraperitoneal
How it was run: (§2)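 Female CD2F1 mice were implanted ip with ascitic fluid holding ca. 1.7×10^6 LOX cells. Dosing was ip on days 1, 5 and 9, starting 24 h after implantation, by exact body weight, as a solution or suspension in saline plus Tween 80, freshly prepared daily. KE is the net log change in viable tumor cells from start to end of treatment. Bracketed KE assumes Poisson survival, with 60-day survivors tumor-free.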

[4] = Percent increase in life span of dying mice tested in vivo at 106 mg/kg against ip implanted LOX amelanotic melanoma in mice (60-day survivors); format: functional; settings: Mus musculus, 1440 h, route intraperitoneal; how it was run: as §1
[5] = Percent increase in life span of dying mice tested in vivo at 212 mg/kg against ip implanted LOX amelanotic melanoma in mice (60-day survivors); format: functional; settings: Mus musculus, 1440 h, route intraperitoneal; how it was run: as §1
[6] = Change in tumor cell population in ip implanted LOX amelanotic melanoma in mice after administration of compound at 26.5 mg/kg; format: functional, Mus musculus; settings: route intraperitoneal; how it was run: as §2
[7] = Change in tumor cell population in ip implanted LOX amelanotic melanoma in mice after administration of compound at 106 mg/kg; format: functional, Mus musculus; settings: route intraperitoneal; how it was run: as §2
[8] = Change in tumor cell population in ip implanted LOX amelanotic melanoma in mice after administration of compound at 212 mg/kg; format: functional, Mus musculus; settings: route intraperitoneal; how it was run: as §2
P388 [9] = experiment: Percent increase in life span of dying mice tested in vivo at 12.5 mg/kg against ip implanted P388 Leukemia in mice; format: functional; settings: Mus musculus, route intraperitoneal
How it was run: (§3)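 Portage-CD2F1 female mice inoculated ip with ascitic fluid carrying ca. 5.2×10^6 P388 leukemia cells. Drug given ip daily on days 1-5, starting 24 h after inoculation, dosed by average body weight. %ILS is from the median day of death of dying mice versus controls.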

[10] = Concentration required to inhibit tumor growth in […], human breast adenocarcinoma cell line; format: functional
How it was run: (§4)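 Cells grown in RPMI 1640 with 5% fetal calf serum, 5% NuSerum IV and 20 mM HEPES, seeded and allowed to adhere overnight. Compound dissolved in RPMI-1640 plus HEPES and tested over a 5 log range (10 concentrations) for 72 h. Read-out by sulforhodamine B assay. Median-effect dose derived by nonlinear regression of the concentration-effect curve.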

[11] = Percent increase in life span of dying mice tested in vivo at 100 mg/kg against ip implanted LOX amelanotic melanoma in mice (60-day survivors); format: functional; settings: Mus musculus, 1440 h, route intraperitoneal; how it was run: as §1
P388 [12] = experiment: Percent increase in life span of dying mice tested in vivo at 25 mg/kg against ip implanted P388 Leukemia in mice; format: functional; settings: Mus musculus, route intraperitoneal; how it was run: as §3
P388 [13] = experiment: Change in tumor cell population in ip implanted P388 Leukemia in mice after administration of compound at 12.5 mg/kg; format: functional, Mus musculus; settings: route intraperitoneal
How it was run: (§5)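 Female Portage-CD2F1 mice were inoculated ip with ascitic fluid holding ca. 5.2×10^6 P388 cells. Dosing was ip on days 1-5, starting 24 h after inoculation, by average body weight, as a solution or suspension in saline plus Tween 80. KE is the net log change in viable tumor cell population from start to end of the treatment period.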

HT-29 = experiment: Concentration required to inhibit tumor growth in HT29, human colon adenocarcinoma cell line; format: functional, cell-based; how it was run: as §4
P388 [14] = experiment: Percent increase in life span of dying mice tested in vivo at 50 mg/kg against ip implanted P388 Leukemia in mice; format: functional; settings: Mus musculus, route intraperitoneal; how it was run: as §3
[15] = Percent increase in life span of dying mice tested in vivo at 50 mg/kg against ip implanted LOX amelanotic melanoma in mice (60-day survivors); format: functional; settings: Mus musculus, 1440 h, route intraperitoneal; how it was run: as §1
P388 [16] = experiment: Change in tumor cell population in ip implanted P388 Leukemia in mice after administration of compound at 100 mg/kg; toxic; format: functional, organism-based; design: dose 100 mg/kg; settings: Mus musculus; how it was run: as §5
[17] = system: LOX amelanotic melanoma (human); experiment: Percent increase in life span of dying mice tested in vivo at 25 mg/kg against ip implanted LOX amelanotic melanoma in mice (60-day survivors); settings: Mus musculus, 1440 h
P388 [18] = experiment: Percent increase in life span of dying mice tested in vivo at 100 mg/kg against ip implanted P388 Leukemia in mice; format: functional; settings: Mus musculus, route intraperitoneal; how it was run: as §3
Mus musculus = experiment: Change in tumor cell population in ip implanted LOX amelanotic melanoma in mice after administration of compound at 200 mg/kg; toxic; format: functional, organism-based; design: dose 200 mg/kg; how it was run: as §2
[19] = system: LOX amelanotic melanoma (human); experiment: Change in tumor cell population in ip implanted LOX amelanotic melanoma in mice after administration of compound at 25 mg/kg; settings: route intraperitoneal
L1210 (Mus musculus) = experiment: Concentration required to inhibit tumor growth in L1210, murine lymphocytic leukemia cell line
[20] = Percent increase in life span of dying mice tested in vivo at 200 mg/kg against ip implanted LOX amelanotic melanoma in mice (60-day survivors); format: functional; settings: Mus musculus, 1440 h, route intraperitoneal; how it was run: as §1
[21] = Concentration required to inhibit tumor growth in PSN-1, human pancreatic carcinoma cell line; format: functional
How it was run: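 PSN-1 pancreatic carcinoma cells exposed to compound dissolved in RPMI-1640 plus HEPES at its maximum soluble concentration for 72 h. Read-out by sulforhodamine B colorimetric assay.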

P388 [22] = experiment: Change in tumor cell population in ip implanted P388 Leukemia in mice after administration of compound at 25 mg/kg; format: functional, Mus musculus; settings: route intraperitoneal; how it was run: as §5
A549 = experiment: Concentration required to inhibit tumor growth in A549, human lung carcinoma (NSCLC) cell line; format: functional, cell-based; how it was run: as §4
P388 [23] = experiment: Change in tumor cell population in ip implanted P388 Leukemia in mice after administration of compound at 50 mg/kg; toxic; format: functional, organism-based; design: dose 50 mg/kg; settings: Mus musculus
How it was run: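 P388 leukemia: ascitic fluid with ca. 5.2×10^6 cells inoculated ip into Portage-CD₂F₁ female mice. Drug given ip on days 1-5, starting 24 h after inoculation, dosed by average body weight. Vehicle was saline plus Tween 80, as a solution or suspension. KE = net log change in viable tumor cells from start to end of treatment.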

[24] = Change in tumor cell population in ip implanted LOX amelanotic melanoma in mice after administration of compound at 50 mg/kg; format: functional, Mus musculus; settings: route intraperitoneal; how it was run: as §2
[25] = Change in tumor cell population in ip implanted LOX amelanotic melanoma in mice after administration of compound at 100 mg/kg; format: functional, Mus musculus; settings: route intraperitoneal; how it was run: as §2

Compound CNC(=O)OCc1nc(SC2CCCCO2)n(C)c1COC(=O)NC (stereo not given) has an ILS at 53 mg/kg [1] of 15%, an ILS at 26.5 mg/kg [2] of 11% and a KE [3] of 1. The ILS at 106 mg/kg [4] was 15%, the ILS at 212 mg/kg [5] was 8% and the KE [6] was 1.2. It also gave a KE [7] of 1 and a KE [8] of 1.3.
Compound CNC(=O)OCc1nc(SC)n(C)c1COC(=O)NC has an ILS at 12.5 mg/kg (P388 [9]) of 59%, a pIC50 [10] of 3.46 and an ILS at 100 mg/kg [11] of 143%. For the same compound, the ILS at 25 mg/kg (P388 [12]) was 96%, the KE (P388 [13]) was -1.5 and the pIC50 (HT-29; Homo sapiens, HT-29) was 3.79. The pIC50 (HT-29; ht-29) was 3.97, the ILS at 50 mg/kg (P388 [14]) was 17% and the ILS at 50 mg/kg [15] was 117%. The KE (P388 [16]) was “Toxic”, the ILS at 25 mg/kg [17] was 34% and the ILS at 100 mg/kg (P388 [18]) was -34%. For the same compound, the KE (Mus musculus) was “Toxic”, the KE [19] was 0.3 and the pIC50 (L1210 (Mus musculus)) was 5.37. The ILS at 200 mg/kg [20] was -24%, the pIC50 [21] was 3.96 and the KE (P388 [22]) was -4.1. The pIC50 (A549) was 3.66, the KE (P388 [23]) was “Toxic” and the KE [24] was -2.9. The KE [25] was -4.
